{"data": "Assay results of several laboratories", "cell line": "OVCAR-3", "read-out": "cell growth or viability", "note": "Compare with care: the assays were run in different laboratories."}
{"Structure (SMILES)": "COc1ccc(-c2ccc(-c3ccc(C(=N)N)nc3)s2)cc1", "technique": "SRB", "quantity": "GI50", "value": "1.82 µM"}
{"Structure (SMILES)": "COc1ccc(C(=O)/C=C/c2ccccc2Cl)cc1S(N)(=O)=O", "technique": "SRB", "concentration": "10 µM", "quantity": "inhibition", "value": "9%"}
{"Structure (SMILES)": "COc1ccc(-c2ccc(-c3ccc(C(=N)N)nc3)s2)cc1Cl", "technique": "SRB", "quantity": "GI50", "value": "1.83 µM"}
{"Structure (SMILES)": "COc1ccc(C(=O)/C=C/c2cccnc2)cc1S(N)(=O)=O", "technique": "SRB", "time": "48 h", "quantity": "GI50", "value": "10.2 µM"}
{"Structure (SMILES)": "C[C@H]1O[C@@H](n2cc(F)c(=O)[nH]c2=O)[C@H](O)[C@@H]1O", "technique": "CCK-8", "time": "48 h", "quantity": "IC50", "value": "> 50 µM"}
{"Structure (SMILES)": "COc1cc(OC)c(/C=C/S(=O)(=O)Nc2ccc(OC)c(N)c2)c(OC)c1", "technique": "trypan blue", "time": "96 h", "quantity": "IC50", "value": "0.004 µM"}
{"Structure (SMILES)": "O=C1CCC2(Oc3cccc4cccc(c34)O2)c2c(O)ccc(O)c21", "technique": "resazurin", "time": "72 h", "quantity": "IC50", "value": "> 25 µM"}
{"Structure (SMILES)": "CSc1ccc(/C=C2\\C=C(CC(=O)NS(=O)(=O)C(F)(F)F)c3cc(F)ccc32)cc1", "technique": "WST-1", "time": "48 h", "quantity": "EC50", "value": "~160 µM"}
{"Structure (SMILES)": "Cc1ccc(C)c(COc2cc(NC(=O)c3ccc4c(c3)OCO4)ccc2N(C)S(C)(=O)=O)c1", "technique": "SRB", "time": "48 h", "quantity": "GI50", "value": "0.0396 µM"}
{"Structure (SMILES)": "CC(C)C(=O)Nc1ccc([N+](=O)[O-])c(C(F)(F)F)c1", "technique": "CCK-8", "time": "48 h", "quantity": "IC50", "value": "34.1 µM"}
{"Structure (SMILES)": "CC(C)c1cc(-c2n[nH]c(=O)n2-c2ccc3c(ccn3C)c2)c(O)cc1O", "technique": "imaging", "time": "24 h", "quantity": "IC50", "value": "0.279 µM"}
{"Structure (SMILES)": "COc1cccc(Oc2ccccc2NC(=O)CNC(=O)c2cccc3ccccc23)c1", "technique": "SRB", "time": "48 h", "quantity": "GI50", "value": "0.1 µM"}
{"Structure (SMILES)": "CC/C(=C(\\c1ccccc1)c1ccc(OCCN(C)C)cc1)c1ccccc1", "technique": "ATP luminescence", "time": "72 h", "quantity": "EC90", "value": "42.9 µM"}
{"Structure (SMILES)": "COc1ccc(C(=O)/C=C/c2cccc(Cl)c2Cl)cc1S(N)(=O)=O", "technique": "SRB", "concentration": "10 µM", "quantity": "inhibition", "value": "156%"}
{"Structure (SMILES)": "Cc1cc(C)n(C(=S)[S][Au][PH](CCCCCC[PH]([Au][S]C(=S)n2nc(C)cc2C)(c2ccccc2)c2ccccc2)(c2ccccc2)c2ccccc2)n1", "quantity": "GI50", "value": "0.648 µM"}
{"Structure (SMILES)": "C[C@]12CC[C@@H]3c4ccc(O)cc4CC[C@H]3[C@@H]1CC[C@@H]2O", "technique": "ATP luminescence", "time": "72 h", "quantity": "EC50", "value": "27.6 µM"}
